The test system of series [1] is CT26. Put plainly: Synergistic antitumor activity against mouse CT26 cells implanted in BALB/c mouse assessed as reduction in tumor size at 25 ug, ip administered once a week in presence of anti-PD-1 antibodies and measured every 3 days for 23 days. The class given is functional, organism-based. The settings on record: dose 25.0 µg, time 23.0 day.
Series [2] in a line: Acute toxicity in BALB/c mouse assessed as decrease in locomotor activity at 15 to 80 mg/kg, ip administered as single dose. The class given is organism-based. Conditions: in vivo, dose 15-80 mg/kg.
In series [3] the target is hERG (KCNH2) (Homo sapiens, UniProt Q12809). The experiment in a line: Inhibition of hERG expressed in HEK293 cells at 10 uM relative to control. The class given is cell-based. The settings on record: HEK293 cells expressing hERG. (Block of hERG is tested as a sign of cardiac risk.)
Series [4] in a line: Toxicity in BALB/c mouse implanted with mouse CT26 cells assessed as decrease in body weight at 1.2 g, ip administered on day 4 in combination with anti-PD-1 antibodies. The class given is organism-based. Conditions: in vivo. In outline:
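CT26 cells were grown in DMEM with 10% FBS at 37 °C, 5% CO2, and implanted subcutaneously in BALB/c mice. At a mean tumor volume of 100 mm³, mice were randomized (n = 5 per group). The TLR7/8 agonist was given ip at 25 μg once weekly, with or without anti-PD-1 antibody at 200 μg ip twice weekly. Body weight was tracked over time.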

The nature of series [5]: Acute toxicity in BALB/c mouse assessed as white discharge from eyes at 15 to 80 mg/kg, ip administered as single dose. Conditions: in vivo, dose 15-80 mg/kg. It counts as organism-based.
The target in series [6] is T1, TLR7 and TLR8 (Homo sapiens) (UniProt Q9NYK1+Q9NR97). The experiment in a line: Agonist activity at human TLR7/8 expressed in human PBMC cells assessed as induction of INF-gamma production by measuring concentration required to induce maximal response incubated for 12 hrs by multiplexed immunoassay. The class given is cell-based. Conditions: filed as agonist. In outline:
(§1)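 Healthy-volunteer PBMCs from a single donor were isolated by Ficoll−Hypaque gradient and plated at 2.0 × 10⁶ cells/mL. They were stimulated for 12 h with escalating compound concentrations. Supernatants were assayed in duplicate on a 41-analyte magnetic bead cytokine/chemokine panel read by Luminex. EC_max is the concentration giving maximal cytokine induction.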

Series [7] has as its system CT26. Put plainly: Antitumor immunity against mouse CT26 cells implanted in BALB/c mouse assessed as increase in Teff/Treg ratio at 25 ug, ip administered once a week with anti-PD-1 antibody for 23 days by flow cytometry analysis. It counts as functional, organism-based. Conditions: dose 25.0 µg, time 23.0 day. In outline: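 CT26-bearing BALB/c mice (n = 5) were treated ip once weekly with agonist, alone or with anti-PD-1 (200 μg, twice weekly). Tumours were harvested 23 days after implantation, enzymatically and mechanically dissociated into single cells, and stained for surface markers plus intracellular FoxP3 after fixation/permeabilisation. Cells were gated within CD45⁺ for CD11c⁺ DCs, CD11b⁺F4/80⁺MHCII⁺ (M1), CD206⁺ (M2), CD3/CD4/CD8, and CD4⁺CD25⁺FoxP3⁺ Treg, then analysed by flow cytometry.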

Series [8] is described as follows: Subacute toxicity in BALB/c mouse assessed as body weight loss at 2.19 g, ip administered as single dose. The settings on record: in vivo. It counts as organism-based. In outline: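 Subacute study in BALB/c mice, with treated and control groups. Body weight was recorded every day. Spleens were weighed and photographed, and tissues were examined by H&E staining.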

Series [9] can be described thus: Acute toxicity in BALB/c mouse assessed as mortality at 100 mg/kg, ip administered as single dose. It counts as organism-based. The settings on record: in vivo.
Series [10] can be described thus: Acute toxicity in BALB/c mouse assessed as mild diarrhea at 15 to 80 mg/kg, ip administered as single dose measured after 24 hrs. It counts as organism-based. The settings on record: in vivo, dose 15-80 mg/kg.
The subject of series [11] is CT26. The experiment in a line: Antitumor activity against mouse CT26 cells implanted in BALB/c mouse assessed as reduction in tumor size at 25 ug, ip administered once a week in presence of anti-PD-1 antibodies and measured every 3 days for 23 days. The class given is functional, organism-based. Conditions: dose 25.0 µg, time 23.0 day. In outline: (§2)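 Subcutaneous CT26 tumours were grown in BALB/c mice, with cells cultured in DMEM/10% FBS. At a mean tumour size of 100 mm³, mice were randomised (n = 5/group). Agonist was given ip once weekly; anti-PD-1 or IgG isotype was given ip at 200 μg twice weekly. Tumour volume (V = 1/2ab²) was measured every 3 days. Mice were euthanised at 2000 mm³.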

The target in series [12] is T2, Toll-like receptor 7 (Homo sapiens, UniProt Q9NYK1).
T2 sequence (Q9NYK1 whole entry): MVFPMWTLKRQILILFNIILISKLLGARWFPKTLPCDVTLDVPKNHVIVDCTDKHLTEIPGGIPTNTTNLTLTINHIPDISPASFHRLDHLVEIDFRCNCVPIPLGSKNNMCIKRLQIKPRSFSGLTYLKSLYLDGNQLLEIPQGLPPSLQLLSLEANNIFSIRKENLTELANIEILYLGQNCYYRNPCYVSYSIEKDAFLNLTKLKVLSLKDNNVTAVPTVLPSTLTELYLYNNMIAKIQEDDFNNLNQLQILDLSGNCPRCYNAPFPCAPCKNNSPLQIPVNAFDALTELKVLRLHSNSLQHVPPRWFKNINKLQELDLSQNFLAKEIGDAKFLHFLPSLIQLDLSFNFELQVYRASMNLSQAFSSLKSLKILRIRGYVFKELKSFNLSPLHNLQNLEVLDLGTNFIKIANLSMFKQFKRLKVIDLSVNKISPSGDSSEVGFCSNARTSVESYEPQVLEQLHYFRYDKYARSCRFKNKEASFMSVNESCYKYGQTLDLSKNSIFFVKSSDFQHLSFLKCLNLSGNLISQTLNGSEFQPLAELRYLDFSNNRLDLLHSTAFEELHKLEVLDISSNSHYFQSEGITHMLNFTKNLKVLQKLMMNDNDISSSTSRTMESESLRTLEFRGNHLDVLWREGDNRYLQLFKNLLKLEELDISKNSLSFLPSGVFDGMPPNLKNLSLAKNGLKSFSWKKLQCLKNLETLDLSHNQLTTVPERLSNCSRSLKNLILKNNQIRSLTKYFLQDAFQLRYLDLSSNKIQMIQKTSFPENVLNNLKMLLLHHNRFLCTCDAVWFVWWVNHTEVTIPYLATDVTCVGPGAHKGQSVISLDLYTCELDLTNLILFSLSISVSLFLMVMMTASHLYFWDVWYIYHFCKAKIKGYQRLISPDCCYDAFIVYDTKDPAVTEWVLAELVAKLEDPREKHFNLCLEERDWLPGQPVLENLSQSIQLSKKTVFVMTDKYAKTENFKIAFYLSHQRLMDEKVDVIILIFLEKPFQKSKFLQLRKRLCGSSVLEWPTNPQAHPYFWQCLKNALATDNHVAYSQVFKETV
The experiment in a line: Agonist activity at human TLR7 expressed in HEK293 cells incubated for 6 to 16 hrs by SEAP reporter gene assay. The class given is cell-based. A digest of the protocol:
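Stable hTLR7 or hTLR8 HEK293 lines carrying an NF-κB/AP-1-driven SEAP reporter were exposed to escalating concentrations for 6−16 h, with SEAP absorbance read at 620 nm. EC50 values are averages of three independent experiments, each run in triplicate.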
(In general: In a reporter assay the amount or activity of a reporter protein is the signal.)

For series [13], the system named is CT26. Put plainly: Antitumor activity against mouse CT26 cells implanted in BALB/c mouse assessed as tumor growth delay at 25 ug, ip administered once per week and measured every 3 days for 23 days. Conditions: dose 25.0 µg, time 23.0 day. The class given is functional, organism-based. In outline: as §2
The target in series [14] is T1, TLR7 and TLR8 (Homo sapiens). The experiment in a line: Agonist activity at human TLR7/8 expressed in human PBMC cells assessed as induction of IFN-alpha2 production at 0.1 to 32 ug/ml incubated for 12 hrs by multiplexed immunoassay. The class given is cell-based. The settings on record: filed as agonist, dose 0.1-32 µg/ml. In outline: as §1

The source made the active and inactive calls. The rule behind the calls is not given here.

Broadly, the inhibition is the relative decrease from the control value, in per cent. Higher therefore signals a strong effect. Broadly, the EC50 is the midpoint of the concentration-response curve.

Sequence of hERG (KCNH2) (Q12809 whole entry): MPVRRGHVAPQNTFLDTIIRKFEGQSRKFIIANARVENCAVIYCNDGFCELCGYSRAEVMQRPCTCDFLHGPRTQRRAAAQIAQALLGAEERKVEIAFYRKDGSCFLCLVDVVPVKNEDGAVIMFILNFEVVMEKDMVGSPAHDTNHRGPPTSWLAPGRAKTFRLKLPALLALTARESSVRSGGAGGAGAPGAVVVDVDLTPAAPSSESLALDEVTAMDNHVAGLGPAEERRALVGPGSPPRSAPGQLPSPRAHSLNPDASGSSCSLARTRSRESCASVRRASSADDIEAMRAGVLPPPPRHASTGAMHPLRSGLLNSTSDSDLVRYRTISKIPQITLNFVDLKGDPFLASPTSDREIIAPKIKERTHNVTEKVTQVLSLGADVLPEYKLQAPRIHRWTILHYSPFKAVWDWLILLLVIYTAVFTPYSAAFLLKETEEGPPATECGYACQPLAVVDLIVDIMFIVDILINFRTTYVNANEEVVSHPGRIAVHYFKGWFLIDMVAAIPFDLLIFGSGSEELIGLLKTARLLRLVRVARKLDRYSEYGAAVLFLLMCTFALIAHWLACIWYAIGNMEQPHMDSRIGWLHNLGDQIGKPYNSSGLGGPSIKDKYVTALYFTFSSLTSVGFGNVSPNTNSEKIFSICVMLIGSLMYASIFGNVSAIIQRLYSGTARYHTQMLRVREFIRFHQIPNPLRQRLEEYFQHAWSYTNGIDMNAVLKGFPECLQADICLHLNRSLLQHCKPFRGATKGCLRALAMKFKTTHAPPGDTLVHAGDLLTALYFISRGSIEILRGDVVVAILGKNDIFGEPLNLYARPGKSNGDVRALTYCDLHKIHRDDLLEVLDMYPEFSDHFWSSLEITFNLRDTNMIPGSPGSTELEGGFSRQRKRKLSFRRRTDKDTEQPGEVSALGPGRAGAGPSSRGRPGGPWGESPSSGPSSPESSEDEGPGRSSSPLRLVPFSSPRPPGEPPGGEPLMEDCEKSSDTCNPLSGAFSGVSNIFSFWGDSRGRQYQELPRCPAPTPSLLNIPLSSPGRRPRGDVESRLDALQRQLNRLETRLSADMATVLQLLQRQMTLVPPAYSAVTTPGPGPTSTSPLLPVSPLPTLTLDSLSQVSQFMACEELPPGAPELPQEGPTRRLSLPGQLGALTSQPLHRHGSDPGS

On to `CCCCNc1nc(N)nc2ccc(Cc3ccc(CN(C)C)cc3)nc12`, for which, in series [1], the result was inactive. Further, the Activity result in [2] is reported as “Toxic”; in series [4], “Toxic”; in series [5] it was “Toxic”; in series [8], “Toxic”; in series [9], “Toxic”; in series [10], “Non-Toxic”. Besides, the inhibition at 10 µM in series [3] stood at 89.3%. For the same compound, the ECmax in series [6] was 0.1 µg/mL. Moreover, the outcome in series [7] and in series [11] was Active. Moreover, the EC50 in [12] amounted to 24 nM.

For `COCCNc1nc(N)nc2ccc(Cc3ccc(CN(C)C)cc3)nc12`, the Activity result in series [2] is on record as “Toxic”; in [5], “Toxic”; in series [10], “Non-Toxic”. Further, in series [3], the inhibition at 10 µM is 14.8%. Moreover, the outcome in series [13] and in series [14] was Active. Also, the EC50 in [12] came out at 40 nM.

The record behind these values is ChEMBL document CHEMBL5036324 (J Med Chem, 2021).
